Experiments:
Homo sapiens = organism: Homo sapiens; experiment: Selectivity ratio of Ki for human recombinant adenosine 2a receptor to Ki for human recombinant adenosine A3 receptor
Adenosine receptor A2a = Adenosine receptor A2a (Homo sapiens, UniProt P29274); experiment: Displacement of [3H]NECA from human recombinant adenosine 2A receptor expressed in CHO cells after 3 hrs; format: cell-based
Outline: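 Membranes at 50 μg protein, incubated 3 h at 25 °C in 50 mM Tris/HCl, 10 mM MgCl2, pH 7.4 with 30 nM [3H]NECA and varied test concentrations. 100 μM R-PIA defined nonspecific binding. Bound ligand separated on glass-fiber filters and counted. Ki by Cheng-Prusoff; n = 3-6, geometric means, 95% CI.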

Adenosine receptor A2b = target: T1, Adenosine receptor A2b (Homo sapiens, UniProt P29275); experiment: Antagonist activity human recombinant adenosine 2B receptor expressed in CHO cells assessed as inhibition of NECA-stimulated adenylyl cyclase activity; format: functional, cell-based
T1 sequence (P29275 whole entry): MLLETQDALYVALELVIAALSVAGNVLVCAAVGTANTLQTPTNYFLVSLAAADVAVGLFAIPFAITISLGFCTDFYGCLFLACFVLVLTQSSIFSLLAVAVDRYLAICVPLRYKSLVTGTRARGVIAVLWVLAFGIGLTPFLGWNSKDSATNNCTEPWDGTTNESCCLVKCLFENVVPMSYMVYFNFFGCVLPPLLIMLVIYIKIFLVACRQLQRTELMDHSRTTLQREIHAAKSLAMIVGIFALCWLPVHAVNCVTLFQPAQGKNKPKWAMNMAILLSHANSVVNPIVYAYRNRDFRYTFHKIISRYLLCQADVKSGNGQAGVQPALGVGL
Outline: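 Membranes from hA2B-expressing CHO cells, single 54,000g 30-min spin, resuspended in 50 mM Tris/HCl pH 7.4 and used at once. Incubated 20 min with about 150,000 cpm [α-32P]ATP, no EGTA or NaCl. IC50 from concentration-dependent inhibition of NECA-stimulated adenylyl cyclase, converted to Ki; n = 3-6, geometric means with 95% confidence limits.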

Adenosine receptor A3 = target: T2, Adenosine receptor A3 (Homo sapiens, UniProt P0DMS8); experiment: Displacement of [3H]NECA from human recombinant adenosine A3 receptor expressed in CHO cells after 3 hrs; format: cell-based
T2 sequence (P0DMS8 whole entry): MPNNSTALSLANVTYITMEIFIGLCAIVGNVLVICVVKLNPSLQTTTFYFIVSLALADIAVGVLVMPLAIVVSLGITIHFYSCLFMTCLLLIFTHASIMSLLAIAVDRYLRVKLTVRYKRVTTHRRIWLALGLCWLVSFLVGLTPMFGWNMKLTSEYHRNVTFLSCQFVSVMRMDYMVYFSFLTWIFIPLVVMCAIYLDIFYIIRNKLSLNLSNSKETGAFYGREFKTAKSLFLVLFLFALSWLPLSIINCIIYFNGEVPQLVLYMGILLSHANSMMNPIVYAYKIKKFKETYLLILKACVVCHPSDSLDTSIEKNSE
Outline: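 20 μg membrane protein in 50 mM Tris/HCl, 1 mM EDTA, 10 mM MgCl2, pH 8.25 with 10 nM [3H]NECA and test compound over a concentration range, 3 h at 25 °C. Nonspecific binding with 100 μM R-PIA. Filtration, then counting. Ki via Cheng-Prusoff; n = 3-6, geometric means with 95% CI.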

Adenosine receptor A1 = target: T3, Adenosine receptor A1 (Homo sapiens, UniProt P30542); experiment: Displacement of [3H]CCPA from human recombinant adenosine A1 receptor expressed in CHO cells after 3 hrs; format: cell-based
T3 sequence (P30542 whole entry): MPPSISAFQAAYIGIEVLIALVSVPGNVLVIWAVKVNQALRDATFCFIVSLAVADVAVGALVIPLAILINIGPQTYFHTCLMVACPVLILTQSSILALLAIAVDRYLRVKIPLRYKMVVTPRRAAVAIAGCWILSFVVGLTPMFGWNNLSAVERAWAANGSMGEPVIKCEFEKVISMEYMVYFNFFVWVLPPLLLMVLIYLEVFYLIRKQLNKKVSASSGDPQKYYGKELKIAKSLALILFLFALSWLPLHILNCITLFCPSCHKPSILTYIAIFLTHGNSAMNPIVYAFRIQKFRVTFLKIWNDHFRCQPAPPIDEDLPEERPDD
Outline: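 CHO membranes (two-step spin, stored -80 °C), 20 μg protein, incubated 3 h at 25 °C in 200 μL 50 mM Tris/HCl pH 7.4 with 1 nM [3H]CCPA, 0.2 U/mL adenosine deaminase and a range of test concentrations. Nonspecific binding with 1 mM theophylline. Filtration and scintillation counting. Ki by Cheng-Prusoff; n = 3-6, geometric means, 95% CI.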

[1] = target: Adenosine receptors; A1 & A3 (Homo sapiens) (UniProt P30542+P0DMS8); experiment: Selectivity ratio of Ki for human recombinant adenosine A1 receptor to Ki for human recombinant adenosine A3 receptor

Sequence of Adenosine receptor A2a (P29274 whole entry): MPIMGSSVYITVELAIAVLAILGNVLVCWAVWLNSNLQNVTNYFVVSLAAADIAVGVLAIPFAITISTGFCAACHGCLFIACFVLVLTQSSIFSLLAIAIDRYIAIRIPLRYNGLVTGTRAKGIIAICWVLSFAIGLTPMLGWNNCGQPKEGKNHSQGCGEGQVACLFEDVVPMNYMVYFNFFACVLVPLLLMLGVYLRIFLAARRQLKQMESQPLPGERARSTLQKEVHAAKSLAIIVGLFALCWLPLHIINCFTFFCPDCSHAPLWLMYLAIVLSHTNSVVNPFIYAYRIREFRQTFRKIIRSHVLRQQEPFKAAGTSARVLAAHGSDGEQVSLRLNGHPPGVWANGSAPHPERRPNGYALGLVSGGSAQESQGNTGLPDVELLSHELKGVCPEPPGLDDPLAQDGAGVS

COc1ccc(NC(=O)Nc2nc3nn(C)cc3c3nc(-c4ccc(Br)cc4)nn23)cc1
Ratio Ki (Homo sapiens): 4310
Ki (Adenosine receptor A2a): 8.4 µM
Ki (Adenosine receptor A2b): > 10 µM
Ki (Adenosine receptor A3): 0.00195 µM
Ki (Adenosine receptor A1): > 10 µM
Ratio Ki [1]: > 5130

COc1ccc(NC(=O)Nc2nc3nn(C)cc3c3nc(-c4ccc(Cl)cc4)nn23)cc1
Ratio Ki (Homo sapiens): 1100
Ki (Adenosine receptor A2a): 1.46 µM
Ki (Adenosine receptor A2b): > 10 µM
Ki (Adenosine receptor A3): 0.00133 µM
Ki (Adenosine receptor A1): 6.49 µM
Ratio Ki [1]: 4880

O=C(Cc1ccccc1)Nc1nc2nn(CCc3ccccc3)cc2c2nc(-c3ccc(Cl)cc3)nn12
Ratio Ki (Homo sapiens): 364
Ki (Adenosine receptor A2a): 3.09 µM
Ki (Adenosine receptor A2b): > 30 µM
Ki (Adenosine receptor A1): 0.932 µM
Ratio Ki [1]: 110

O=C(Nc1nc2nn(CCc3ccccc3)cc2c2nc(-c3ccc(F)cc3)nn12)c1ccccc1
Ratio Ki (Homo sapiens): 236
Ki (Adenosine receptor A2a): 4.04 µM
Ki (Adenosine receptor A2b): > 30 µM
Ki (Adenosine receptor A3): 0.0171 µM
Ki (Adenosine receptor A1): 0.395 µM
Ratio Ki [1]: 23.1

Cn1cc2c(nc(NC(=O)Nc3ccc(F)cc3)n3nc(-c4ccc(Br)cc4)nc23)n1
Ratio Ki (Homo sapiens): 3450
Ki (Adenosine receptor A2a): 5.93 µM
Ki (Adenosine receptor A2b): > 10 µM
Ki (Adenosine receptor A3): 0.00172 µM
Ki (Adenosine receptor A1): > 30 µM
Ratio Ki [1]: > 17400

Cn1cc2c(nc(NC(=O)Nc3ccccc3)n3nc(-c4ccco4)nc23)n1
Ratio Ki (Homo sapiens): 2380
Ratio Ki [1]: 3710

COc1ccc(NC(=O)Nc2nc3nn(C)cc3c3nc(-c4ccc(C(F)(F)F)cc4)nn23)cc1
Ratio Ki (Homo sapiens): > 42400
Ki (Adenosine receptor A2a): > 100 µM
Ki (Adenosine receptor A2b): > 10 µM
Ki (Adenosine receptor A3): 0.00236 µM
Ki (Adenosine receptor A1): > 100 µM
Ratio Ki [1]: > 42400

COc1ccc(NC(=O)Nc2nc3nn(C)cc3c3nc(-c4ccc(-c5ccccc5)cc4)nn23)cc1
Ratio Ki (Homo sapiens): > 47600
Ki (Adenosine receptor A2a): > 100 µM
Ki (Adenosine receptor A2b): > 10 µM
Ki (Adenosine receptor A3): 0.0021 µM
Ki (Adenosine receptor A1): > 100 µM
Ratio Ki [1]: > 47600

Cn1cc2c(nc(NC(=O)Nc3ccccc3)n3nc(-c4ccc(Br)cc4)nc23)n1
Ratio Ki (Homo sapiens): 944
Ki (Adenosine receptor A2a): 2.36 µM
Ki (Adenosine receptor A2b): > 10 µM
Ki (Adenosine receptor A3): 0.0025 µM
Ki (Adenosine receptor A1): > 10 µM
Ratio Ki [1]: > 4000

Cn1cc2c(nc(NC(=O)Nc3ccc(F)cc3)n3nc(-c4ccc(Cl)cc4)nc23)n1
Ratio Ki (Homo sapiens): 200
Ki (Adenosine receptor A2a): 1.06 µM
Ki (Adenosine receptor A2b): > 10 µM
Ki (Adenosine receptor A3): 0.0053 µM
Ki (Adenosine receptor A1): > 30 µM
Ratio Ki [1]: > 5660

Cn1cc2c(nc(NC(=O)Nc3ccccc3)n3nc(-c4ccc(Cl)cc4)nc23)n1
Ratio Ki (Homo sapiens): 577
Ki (Adenosine receptor A2a): 0.987 µM
Ki (Adenosine receptor A2b): > 10 µM
Ki (Adenosine receptor A3): 0.00171 µM
Ki (Adenosine receptor A1): 5.55 µM
Ratio Ki [1]: 3250

O=C(Cc1ccccc1)Nc1nc2nn(CCc3ccccc3)cc2c2nc(-c3ccc(Br)cc3)nn12
Ki (Adenosine receptor A2a): > 10 µM
Ki (Adenosine receptor A2b): > 10 µM
Ki (Adenosine receptor A3): > 10 µM
Ki (Adenosine receptor A1): > 10 µM

Cn1cc2c(nc(N)n3nc(-c4ccc(-c5ccccc5)cc4)nc23)n1
Ratio Ki (Homo sapiens): > 204
Ki (Adenosine receptor A2a): > 30 µM
Ki (Adenosine receptor A2b): > 10 µM
Ki (Adenosine receptor A3): 0.147 µM
Ki (Adenosine receptor A1): > 100 µM
Ratio Ki [1]: > 680

O=C(Nc1nc2nn(CCc3ccccc3)cc2c2nc(-c3ccc(Cl)cc3)nn12)c1ccccc1
Ratio Ki (Homo sapiens): 1700
Ki (Adenosine receptor A2a): 19.4 µM
Ki (Adenosine receptor A2b): > 30 µM
Ki (Adenosine receptor A3): 0.0114 µM
Ki (Adenosine receptor A1): 0.221 µM
Ratio Ki [1]: 19.4

Cn1cc2c(nc(NC(=O)Nc3ccccc3)n3nc(-c4ccc(C(F)(F)F)cc4)nc23)n1
Ratio Ki (Homo sapiens): 10500
Ki (Adenosine receptor A2a): 36 µM
Ki (Adenosine receptor A2b): > 10 µM
Ki (Adenosine receptor A3): 0.00344 µM
Ki (Adenosine receptor A1): 12.9 µM
Ratio Ki [1]: 3750

Cn1cc2c(nc(NC(=O)Nc3ccc(F)cc3)n3nc(-c4ccc(-c5ccccc5)cc4)nc23)n1
Ratio Ki (Homo sapiens): > 24600
Ki (Adenosine receptor A2a): > 100 µM
Ki (Adenosine receptor A2b): > 10 µM
Ki (Adenosine receptor A3): 0.00406 µM
Ki (Adenosine receptor A1): > 100 µM
Ratio Ki [1]: > 24600

Cn1cc2c(nc(NC(=O)Nc3ccc(F)cc3)n3nc(-c4ccc(C(F)(F)F)cc4)nc23)n1
Ratio Ki (Homo sapiens): > 15700
Ki (Adenosine receptor A2a): > 30 µM
Ki (Adenosine receptor A2b): > 10 µM
Ki (Adenosine receptor A3): 0.00191 µM
Ki (Adenosine receptor A1): 4.42 µM
Ratio Ki [1]: 2310

Cn1cc2c(nc(NC(=O)Nc3ccccc3)n3nc(-c4ccc(-c5ccccc5)cc4)nc23)n1
Ratio Ki (Homo sapiens): > 5090
Ki (Adenosine receptor A2a): > 30 µM
Ki (Adenosine receptor A2b): > 10 µM
Ki (Adenosine receptor A3): 0.0059 µM
Ki (Adenosine receptor A1): > 30 µM
Ratio Ki [1]: > 5090

O=C(Cc1ccccc1)Nc1nc2nn(CCc3ccccc3)cc2c2nc(-c3ccccc3)nn12
Ratio Ki (Homo sapiens): 203
Ki (Adenosine receptor A2a): 0.614 µM
Ki (Adenosine receptor A2b): > 30 µM
Ki (Adenosine receptor A3): 0.00302 µM
Ki (Adenosine receptor A1): 0.192 µM
Ratio Ki [1]: 63.6

Cn1cc2c(nc(N)n3nc(-c4ccc(C(F)(F)F)cc4)nc23)n1
Ratio Ki (Homo sapiens): 22.8
Ki (Adenosine receptor A2a): 6.93 µM
Ki (Adenosine receptor A2b): > 10 µM
Ki (Adenosine receptor A3): 0.304 µM
Ki (Adenosine receptor A1): > 100 µM
Ratio Ki [1]: > 329

O=C(Cc1ccccc1)Nc1nc2nn(CCc3ccccc3)cc2c2nc(-c3ccc(F)cc3)nn12
Ratio Ki (Homo sapiens): 171
Ki (Adenosine receptor A2a): 0.571 µM
Ki (Adenosine receptor A2b): > 30 µM
Ki (Adenosine receptor A3): 0.00334 µM
Ki (Adenosine receptor A1): 0.232 µM
Ratio Ki [1]: 69.5

COc1ccc(-c2nc3c4cn(CCc5ccccc5)nc4nc(NC(=O)c4ccccc4)n3n2)cc1
Ratio Ki (Homo sapiens): 872
Ki (Adenosine receptor A2a): 25.2 µM
Ki (Adenosine receptor A2b): > 10 µM
Ki (Adenosine receptor A3): 0.0289 µM
Ki (Adenosine receptor A1): 0.831 µM
Ratio Ki [1]: 28.8

O=C(Cc1ccccc1)Nc1nc2nn(CCc3ccccc3)cc2c2nc(-c3ccco3)nn12
Ratio Ki (Homo sapiens): 1.33
Ki (Adenosine receptor A3): 0.045 µM
Ratio Ki [1]: 2.67
